pIC50: −log10 of the molar value. Values joined by “and” are separate entries in the source; they are usually repeats but may differ in a detail not shown here. Identical values can stand only once. Each block holds one molecule with its values, some of them ahead of it.
What was measured:
[1] = molecular target: T1, Microsomal triglyceride transfer protein large subunit (Homo sapiens, UniProt P55157); assay: In vitro inhibitory activity against MTP using MTP transfer assay
T1 sequence (P55157 whole entry): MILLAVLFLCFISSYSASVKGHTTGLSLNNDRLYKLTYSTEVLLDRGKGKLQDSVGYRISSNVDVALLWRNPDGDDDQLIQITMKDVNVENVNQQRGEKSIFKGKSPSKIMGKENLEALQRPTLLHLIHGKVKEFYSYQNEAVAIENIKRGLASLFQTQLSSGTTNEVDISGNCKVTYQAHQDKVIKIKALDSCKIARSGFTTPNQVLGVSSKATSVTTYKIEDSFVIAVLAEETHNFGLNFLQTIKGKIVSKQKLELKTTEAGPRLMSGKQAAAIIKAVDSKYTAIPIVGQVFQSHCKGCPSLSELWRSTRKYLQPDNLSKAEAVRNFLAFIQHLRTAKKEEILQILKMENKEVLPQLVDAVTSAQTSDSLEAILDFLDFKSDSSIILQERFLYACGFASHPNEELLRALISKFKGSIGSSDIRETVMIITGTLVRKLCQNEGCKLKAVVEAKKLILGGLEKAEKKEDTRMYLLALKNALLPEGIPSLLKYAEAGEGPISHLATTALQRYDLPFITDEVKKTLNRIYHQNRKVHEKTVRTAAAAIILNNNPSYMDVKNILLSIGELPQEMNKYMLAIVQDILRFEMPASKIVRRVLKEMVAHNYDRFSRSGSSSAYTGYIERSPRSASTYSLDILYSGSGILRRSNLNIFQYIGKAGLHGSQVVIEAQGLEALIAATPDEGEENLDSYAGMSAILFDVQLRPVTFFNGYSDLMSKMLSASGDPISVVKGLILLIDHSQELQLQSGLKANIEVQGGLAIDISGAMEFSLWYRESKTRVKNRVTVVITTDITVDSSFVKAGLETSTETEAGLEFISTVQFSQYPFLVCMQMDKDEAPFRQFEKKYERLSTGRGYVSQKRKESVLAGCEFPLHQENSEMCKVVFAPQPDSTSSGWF

[2] = molecular target: Apolipoprotein B-100 (Homo sapiens) (UniProt P04114); assay: Inhibition of apolipoprotein B (apoB) secreted by human hepatoma cells (Hep G2) at 100 nM
Rattus norvegicus [3] = assay: Inhibition of total cholesterol in normolipidemic rats after 2 hr of 50 mg/kg oral dosing; no significant change; assay type: functional, organism-based; design: dose 50 mg/kg
Method in brief: (§1)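 Overnight-fasted normolipidemic rats received a single oral dose in cornstarch vehicle. Blood was drawn at 2, 6 and 24 h post-dose and assayed for triglycerides and total cholesterol, with free access to food after the 6 h sample. Value is mean percent inhibition versus a separate vehicle-treated group, unpaired t test p < 0.05, NS = no significant change, N = 6.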

Rattus norvegicus [4] = assay: Inhibition of total cholesterol in normolipidemic rats after 6 h of […] mg/kg oral dosing; no significant change; assay type: functional, organism-based; design: dose 50 mg/kg
Rattus norvegicus [5] = assay: Inhibition of total cholesterol in normolipidemic rats after 24 hr of 50 mg/kg oral dosing; no significant change; assay type: functional, organism-based; design: dose 50 mg/kg; method in brief: as §1
Rattus norvegicus [6] = assay: Inhibition of plasma triglycerides in normolipidemic rats after 2 hr of 50 mg/kg oral dosing; assay type: functional; method in brief: as §1
Rattus norvegicus [7] = assay: Inhibition of plasma triglycerides in normolipidemic rats after 24 h of 50 mg/kg oral dosing; no significant change; assay type: functional, organism-based; design: dose 50 mg/kg; method in brief: as §1
Rattus norvegicus [8] = assay: Inhibition of plasma triglycerides in normolipidemic rats after 6 h of […] mg/kg oral dosing; no significant change; assay type: functional, organism-based; design: dose 50 mg/kg
Rattus norvegicus [9] = assay: Inhibition of plasma triglycerides in normolipidemic rats after 24 hr of 50 mg/kg oral dosing; No significant change; assay type: functional, organism-based; design: dose 50 mg/kg; method in brief: as §1
Rattus norvegicus [10] = assay: Inhibition of plasma triglycerides in normolipidemic rats after 2 hr of 50 mg/kg oral dosing; no significant change; assay type: functional, organism-based; design: dose 50 mg/kg; method in brief: as §1
Rattus norvegicus [11] = assay: Inhibition of total cholesterol in normolipidemic rats after 24 hr of 5 mg/kg oral dosing; no significant change; assay type: functional, organism-based; design: dose 5 mg/kg; method in brief: as §1
Canis familiaris [12] = assay: Inhibition of plasma total cholesterol in the normolipidemic dogs after day 4 of oral administration of 5 mg/kg/day; assay type: functional, Canis lupus familiaris
Method in brief: (§2)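 Normolipidemic dogs dosed once daily for 4 days by oral gavage, compound suspended in cornstarch vehicle. Plasma sampled 24 h after dosing on days 0, 2, 3 and 4, assayed for triglycerides and total cholesterol (mg/dL). Mean percent inhibition versus day-0 level is given for treated dogs; n = 6 per group; significance by one-way ANOVA, p < 0.05.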

Canis familiaris [13] = assay: Inhibition of plasma total cholesterol in the normolipidemic dogs after day 2 of oral administration of 5 mg/kg/ day.; assay type: functional, Canis lupus familiaris; method in brief: as §2
Rattus norvegicus [14] = assay: Inhibition of total cholesterol in normolipidemic rats after 6 hr of 10 mg/kg oral dosing; assay type: functional; method in brief: as §1
Canis familiaris [15] = assay: Inhibition of plasma total triglycerides in the normolipidemic dogs after day 0 of oral administration of 5 mg/kg/day.; assay type: functional, Canis lupus familiaris; method in brief: as §2
Rattus norvegicus [16] = assay: Inhibition of plasma triglycerides in normolipidemic rats after 2 hr of 10 mg/kg oral dosing; assay type: functional; method in brief: as §1
Rattus norvegicus [17] = assay: Inhibition of total cholesterol in normolipidemic rats after 24 hr of 10 mg/kg oral dosing; no significant change; assay type: functional, organism-based; design: dose 10 mg/kg; method in brief: as §1
Rattus norvegicus [18] = assay: Inhibition of total cholesterol in normolipidemic rats after 2 h of 5 mg/kg oral dosing; assay type: functional; method in brief: as §1
Canis familiaris [19] = assay: Inhibition of plasma total triglycerides in the normolipidemic dogs after day 2 of oral administration of 5 mg/kg/day.; assay type: functional, Canis lupus familiaris; method in brief: as §2
Rattus norvegicus [20] = assay: Inhibition of total cholesterol in normolipidemic rats after 2 hr of 10 mg/kg oral dosing; assay type: functional; method in brief: as §1
Canis familiaris [21] = assay: Inhibition of plasma total triglycerides in the normolipidemic dogs after day 3 of oral administration of 5 mg/kg/day.; assay type: functional, Canis lupus familiaris
Rattus norvegicus [22] = assay: Inhibition of plasma triglycerides in normolipidemic rats after 6 hr of 50 mg/kg oral dosing; assay type: functional; method in brief: as §1
Canis familiaris [23] = assay: Inhibition of plasma total triglycerides in the normolipidemic dogs after day 4 of oral administration of 5 mg/kg/day; assay type: functional, Canis lupus familiaris
Rattus norvegicus [24] = assay: Inhibition of plasma triglycerides in normolipidemic rats after 24 hr of 10 mg/kg oral dosing; no significant change; assay type: functional, organism-based; design: dose 10 mg/kg; method in brief: as §1
Canis familiaris [25] = assay: Inhibition of plasma total cholesterol in the normolipidemic dogs after day 3 of oral administration of 5 mg/kg/day.; assay type: functional, Canis lupus familiaris; method in brief: as §2
Canis familiaris [26] = assay: Inhibition of plasma total cholesterol in the normolipidemic dogs after day 0 of oral administration of 5 mg/kg/day.; assay type: functional, Canis lupus familiaris; method in brief: as §2
Rattus norvegicus [27] = assay: Inhibition of total cholesterol in normolipidemic rats after 6 hr of 5 mg/kg oral dosing; assay type: functional; method in brief: as §1
Rattus norvegicus [28] = assay: Inhibition of plasma triglycerides in normolipidemic rats after 24 hr of 50 mg/kg oral dosing; assay type: functional; method in brief: as §1
Rattus norvegicus [29] = assay: Inhibition of plasma triglycerides in normolipidemic rats after 6 hr of 10 mg/kg oral dosing; assay type: functional; method in brief: as §1
Rattus norvegicus [30] = assay: (§3) Inhibition of total cholesterol in normolipidemic rats after 24 hr of 50 mg/kg oral dosing; assay type: functional; method in brief: as §1
Rattus norvegicus [31] = assay: Inhibition of total cholesterol in normolipidemic rats after 6 hr of 50 mg/kg oral dosing; assay type: functional; method in brief: as §1
Rattus norvegicus [32] = assay: Inhibition of total cholesterol in normolipidemic rats after 2 hr of 50 mg/kg oral dosing; assay type: functional; method in brief: as §1
Rattus norvegicus [33] = assay: Inhibition of plasma triglycerides in normolipidemic rats after 2 hr of 5 mg/kg oral dosing; assay type: functional; method in brief: as §1
Rattus norvegicus [34] = assay: Inhibition of plasma triglycerides in normolipidemic rats after 24 hr of 5 mg/kg oral dosing; no significant change; assay type: functional, organism-based; design: dose 5 mg/kg; method in brief: as §1
Rattus norvegicus [35] = assay: Inhibition of plasma triglycerides in normolipidemic rats after 6 h of 5 mg/kg oral dosing; assay type: functional; method in brief: as §1
Rattus norvegicus [36] = assay: as §3; assay type: functional, organism-based; design: dose 50 mg/kg; method in brief: as §1

Chain of Apolipoprotein B-100 (Homo sapiens) (P04114 whole entry): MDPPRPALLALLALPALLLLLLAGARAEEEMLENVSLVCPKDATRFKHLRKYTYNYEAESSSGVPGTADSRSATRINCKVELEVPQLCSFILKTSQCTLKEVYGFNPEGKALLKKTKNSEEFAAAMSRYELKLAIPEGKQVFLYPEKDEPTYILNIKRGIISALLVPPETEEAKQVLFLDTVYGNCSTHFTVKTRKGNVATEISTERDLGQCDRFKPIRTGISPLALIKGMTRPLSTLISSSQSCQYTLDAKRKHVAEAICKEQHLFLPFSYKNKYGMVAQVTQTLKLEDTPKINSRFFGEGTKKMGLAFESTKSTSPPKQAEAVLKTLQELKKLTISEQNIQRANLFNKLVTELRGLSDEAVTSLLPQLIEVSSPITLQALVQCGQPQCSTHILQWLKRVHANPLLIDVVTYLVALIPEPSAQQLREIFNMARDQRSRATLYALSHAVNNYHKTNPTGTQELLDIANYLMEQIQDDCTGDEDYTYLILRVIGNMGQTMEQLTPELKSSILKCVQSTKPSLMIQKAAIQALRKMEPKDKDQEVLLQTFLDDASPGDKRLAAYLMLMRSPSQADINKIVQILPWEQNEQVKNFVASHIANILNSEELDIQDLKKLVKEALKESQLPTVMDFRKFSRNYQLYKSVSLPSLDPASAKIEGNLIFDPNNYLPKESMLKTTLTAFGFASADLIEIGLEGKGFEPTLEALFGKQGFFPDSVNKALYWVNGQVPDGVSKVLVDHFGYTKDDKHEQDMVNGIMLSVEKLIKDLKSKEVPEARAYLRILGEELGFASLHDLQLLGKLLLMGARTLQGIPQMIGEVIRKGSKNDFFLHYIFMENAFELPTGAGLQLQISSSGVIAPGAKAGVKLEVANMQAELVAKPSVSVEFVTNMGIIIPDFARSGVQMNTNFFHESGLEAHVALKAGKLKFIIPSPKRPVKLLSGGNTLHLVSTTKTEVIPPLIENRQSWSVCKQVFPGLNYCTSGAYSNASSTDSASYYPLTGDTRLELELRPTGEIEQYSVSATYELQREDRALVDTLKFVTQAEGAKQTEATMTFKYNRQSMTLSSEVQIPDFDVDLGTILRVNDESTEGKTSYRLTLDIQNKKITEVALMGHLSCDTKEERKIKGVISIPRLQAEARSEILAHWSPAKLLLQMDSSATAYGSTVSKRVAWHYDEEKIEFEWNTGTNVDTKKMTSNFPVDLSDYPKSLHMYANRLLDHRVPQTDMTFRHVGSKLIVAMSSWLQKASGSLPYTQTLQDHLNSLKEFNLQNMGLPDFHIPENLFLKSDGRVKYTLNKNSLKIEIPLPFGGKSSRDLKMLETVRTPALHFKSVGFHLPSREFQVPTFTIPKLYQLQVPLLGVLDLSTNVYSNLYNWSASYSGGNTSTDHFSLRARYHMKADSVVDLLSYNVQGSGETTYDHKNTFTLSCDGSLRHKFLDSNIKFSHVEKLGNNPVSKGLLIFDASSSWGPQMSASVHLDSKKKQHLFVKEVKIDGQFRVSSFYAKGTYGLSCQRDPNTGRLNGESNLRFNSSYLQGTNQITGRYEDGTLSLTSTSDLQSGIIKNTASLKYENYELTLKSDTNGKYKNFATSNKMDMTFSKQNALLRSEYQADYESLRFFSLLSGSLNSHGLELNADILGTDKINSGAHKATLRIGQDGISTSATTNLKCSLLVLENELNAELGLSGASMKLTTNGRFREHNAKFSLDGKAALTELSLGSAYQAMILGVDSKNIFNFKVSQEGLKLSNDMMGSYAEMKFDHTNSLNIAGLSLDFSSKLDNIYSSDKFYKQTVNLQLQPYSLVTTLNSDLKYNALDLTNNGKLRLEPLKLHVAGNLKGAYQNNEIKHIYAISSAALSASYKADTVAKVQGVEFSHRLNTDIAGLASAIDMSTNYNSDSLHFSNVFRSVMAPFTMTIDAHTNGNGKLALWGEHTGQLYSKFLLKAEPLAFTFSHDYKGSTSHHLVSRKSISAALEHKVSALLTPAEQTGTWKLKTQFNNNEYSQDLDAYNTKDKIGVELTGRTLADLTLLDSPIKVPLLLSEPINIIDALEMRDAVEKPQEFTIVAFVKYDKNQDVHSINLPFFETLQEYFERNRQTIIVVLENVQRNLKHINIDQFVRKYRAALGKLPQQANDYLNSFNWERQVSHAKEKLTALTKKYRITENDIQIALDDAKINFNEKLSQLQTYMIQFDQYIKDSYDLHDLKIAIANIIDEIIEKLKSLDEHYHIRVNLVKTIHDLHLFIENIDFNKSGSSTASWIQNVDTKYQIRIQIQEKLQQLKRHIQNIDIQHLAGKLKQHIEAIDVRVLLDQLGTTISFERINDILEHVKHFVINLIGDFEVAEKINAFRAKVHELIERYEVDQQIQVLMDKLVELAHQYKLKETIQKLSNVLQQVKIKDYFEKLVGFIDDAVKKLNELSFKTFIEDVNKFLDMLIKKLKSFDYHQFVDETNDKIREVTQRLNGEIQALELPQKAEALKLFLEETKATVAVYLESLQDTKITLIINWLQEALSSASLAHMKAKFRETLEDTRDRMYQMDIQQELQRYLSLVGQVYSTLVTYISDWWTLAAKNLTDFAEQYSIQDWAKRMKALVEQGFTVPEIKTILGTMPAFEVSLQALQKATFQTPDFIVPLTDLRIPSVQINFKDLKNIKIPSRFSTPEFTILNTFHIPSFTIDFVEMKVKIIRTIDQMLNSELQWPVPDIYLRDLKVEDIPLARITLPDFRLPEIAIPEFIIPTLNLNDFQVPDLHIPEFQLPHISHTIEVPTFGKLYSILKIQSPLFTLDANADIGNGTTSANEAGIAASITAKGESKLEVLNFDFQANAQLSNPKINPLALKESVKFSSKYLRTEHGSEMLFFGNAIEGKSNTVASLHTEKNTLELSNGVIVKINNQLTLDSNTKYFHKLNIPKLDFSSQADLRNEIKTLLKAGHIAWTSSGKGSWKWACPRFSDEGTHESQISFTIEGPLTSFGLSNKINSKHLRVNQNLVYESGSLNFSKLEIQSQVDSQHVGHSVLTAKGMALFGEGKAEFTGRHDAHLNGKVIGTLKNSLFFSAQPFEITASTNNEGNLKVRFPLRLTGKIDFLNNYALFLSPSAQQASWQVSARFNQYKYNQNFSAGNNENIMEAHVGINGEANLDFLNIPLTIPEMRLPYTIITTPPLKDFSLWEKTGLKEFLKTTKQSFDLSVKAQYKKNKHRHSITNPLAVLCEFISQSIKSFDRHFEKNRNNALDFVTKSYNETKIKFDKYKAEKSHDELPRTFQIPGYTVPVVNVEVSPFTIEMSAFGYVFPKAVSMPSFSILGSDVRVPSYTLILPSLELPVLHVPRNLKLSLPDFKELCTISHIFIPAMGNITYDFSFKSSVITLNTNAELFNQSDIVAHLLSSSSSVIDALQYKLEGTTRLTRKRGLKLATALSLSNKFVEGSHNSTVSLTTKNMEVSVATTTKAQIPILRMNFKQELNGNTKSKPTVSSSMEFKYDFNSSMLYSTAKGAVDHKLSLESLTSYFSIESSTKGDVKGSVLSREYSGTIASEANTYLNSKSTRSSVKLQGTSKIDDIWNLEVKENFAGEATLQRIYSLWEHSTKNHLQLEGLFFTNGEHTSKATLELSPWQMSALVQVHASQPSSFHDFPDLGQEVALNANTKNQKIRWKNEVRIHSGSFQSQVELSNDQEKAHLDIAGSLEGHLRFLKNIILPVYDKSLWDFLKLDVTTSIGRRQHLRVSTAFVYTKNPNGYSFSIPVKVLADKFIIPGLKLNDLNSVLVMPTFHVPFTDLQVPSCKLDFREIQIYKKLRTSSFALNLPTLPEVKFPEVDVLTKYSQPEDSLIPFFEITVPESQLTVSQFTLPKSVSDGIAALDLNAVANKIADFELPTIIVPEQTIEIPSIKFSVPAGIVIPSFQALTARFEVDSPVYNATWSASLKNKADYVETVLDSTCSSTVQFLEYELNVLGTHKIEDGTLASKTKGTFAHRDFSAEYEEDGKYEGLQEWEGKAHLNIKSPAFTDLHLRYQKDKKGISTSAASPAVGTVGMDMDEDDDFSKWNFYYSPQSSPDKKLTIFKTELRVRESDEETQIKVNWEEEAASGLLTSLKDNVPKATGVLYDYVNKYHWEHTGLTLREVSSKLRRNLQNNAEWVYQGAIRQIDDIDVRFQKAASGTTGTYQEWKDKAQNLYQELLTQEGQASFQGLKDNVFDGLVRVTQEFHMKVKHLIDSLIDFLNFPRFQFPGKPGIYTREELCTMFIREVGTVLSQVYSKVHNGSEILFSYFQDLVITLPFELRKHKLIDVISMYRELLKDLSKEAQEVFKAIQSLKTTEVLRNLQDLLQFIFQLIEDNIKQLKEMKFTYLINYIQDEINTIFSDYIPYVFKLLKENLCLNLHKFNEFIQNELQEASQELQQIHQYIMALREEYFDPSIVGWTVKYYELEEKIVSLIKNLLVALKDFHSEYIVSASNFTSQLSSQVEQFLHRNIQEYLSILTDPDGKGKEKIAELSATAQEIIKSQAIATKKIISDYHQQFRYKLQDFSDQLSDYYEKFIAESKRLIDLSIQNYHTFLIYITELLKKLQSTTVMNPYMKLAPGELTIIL

Compound: COC(=O)N[C@H]1Cc2ccc(NC(=O)c3cc(C)ccc3-c3ccc(C(F)(F)F)cc3)cc2C1
NS (Rattus norvegicus [3]): no significant change | NS (Rattus norvegicus [4]): no significant change | pIC50 [1]: 6.77 | NS (Rattus norvegicus [5]): no significant change | NS (Rattus norvegicus [9]): no significant change | NS (Rattus norvegicus [10]): no significant change | NS (Rattus norvegicus [8]): no significant change

Compound: Cc1cccc(C(=O)Nc2ccc3c(c2)C[C@H](NS(=O)(=O)c2cccs2)C3)c1-c1ccc(C(F)(F)F)cc1
NS (Rattus norvegicus [11]): no significant change | Lipid level (Canis familiaris [12]): <70 mg/dL | Lipid level (Canis familiaris [13]): <81 mg/dL | Reduction (Rattus norvegicus [14]): 39% | Lipid level (Canis familiaris [15]): 31 mg/dL | Reduction (Rattus norvegicus [16]): 83% | NS (Rattus norvegicus [17]): no significant change | pIC50 [1]: 7.30 | Reduction (Rattus norvegicus [18]; 5 mg/kg): 25% and 23% | Lipid level (Canis familiaris [19]): <24 mg/dL | Reduction (Rattus norvegicus [20]): 26% | Lipid level (Canis familiaris [21]): <24 mg/dL | Reduction (Rattus norvegicus [22]; 50 mg/kg): 83% and 56% | Lipid level (Canis familiaris [23]): <20 mg/dL | NS (Rattus norvegicus [24]): no significant change | Reduction (Rattus norvegicus [6]; 50 mg/kg): 88% and 83% | Lipid level (Canis familiaris [25]): <72 mg/dL | Lipid level (Canis familiaris [26]): 120 mg/dL | Reduction (Rattus norvegicus [27]; 5 mg/kg): 50% and 34% | Reduction (Rattus norvegicus [28]): 76% | Reduction (Rattus norvegicus [29]): 56%

Compound: O=C(Nc1ccc2c(c1)C[C@@H](NS(=O)(=O)c1ccccc1)C2)c1ccccc1-c1ccc(C(F)(F)F)cc1
NS (Rattus norvegicus [3]): no significant change | NS (Rattus norvegicus [4]): no significant change | pIC50 [1]: 6.19 | NS (Rattus norvegicus [5]): no significant change | NS (Rattus norvegicus [10]): no significant change | NS (Rattus norvegicus [7]): no significant change | NS (Rattus norvegicus [8]): no significant change

Continued by rising pIC50 [1], values first:

pIC50 [1]: 6.39 | inhibition [2]: 30%
Compound: Cc1cccc(C(=O)Nc2ccc3c(c2)C[C@H](NCc2ccccn2)C3)c1-c1ccc(C(F)(F)F)cc1

pIC50 [1]: 7.15
Compound: COC(=O)N[C@@H]1Cc2ccc(NC(=O)c3cccc(C)c3-c3ccc(C(F)(F)F)cc3)cc2C1
NS (Rattus norvegicus [11]): no significant change | Reduction (Rattus norvegicus [33]): 85% | NS (Rattus norvegicus [5]): no significant change | Reduction (Rattus norvegicus [18]): 33% | NS (Rattus norvegicus [34]): no significant change | Reduction (Rattus norvegicus [31]): 43% | Reduction (Rattus norvegicus [22]): 74% | Reduction (Rattus norvegicus [35]): 71% | Reduction (Rattus norvegicus [32]): 27% | Reduction (Rattus norvegicus [6]): 78% | NS (Rattus norvegicus [7]): no significant change | Reduction (Rattus norvegicus [27]): 45%

pIC50 [1]: 7.15
Compound: COC(=O)NCCC1Cc2ccc(NC(=O)c3cccc(C)c3-c3ccc(C(F)(F)F)cc3)cc2C1 (stereo unspecified)
NS (Rattus norvegicus [3]): no significant change | NS (Rattus norvegicus [4]): no significant change | NS (Rattus norvegicus [36]): no significant change | NS (Rattus norvegicus [10]): no significant change | NS (Rattus norvegicus [7]): no significant change | NS (Rattus norvegicus [8]): no significant change

pIC50 [1]: 7.62
Compound: COC(=O)NCC1Cc2ccc(NC(=O)c3cccc(C)c3-c3ccc(C(F)(F)F)cc3)cc2C1 (stereo unspecified)
NS (Rattus norvegicus [3]): no significant change | NS (Rattus norvegicus [4]): no significant change | NS (Rattus norvegicus [5]): no significant change | Reduction (Rattus norvegicus [6]): 49% | NS (Rattus norvegicus [7]): no significant change | NS (Rattus norvegicus [8]): no significant change

pIC50 [1]: 7.70
Compound: COC(=O)NC1CCc2ccc(NC(=O)c3cc(C)cc(C)c3-c3ccc(C(F)(F)F)cc3)cc2CC1 (stereo unspecified)
Reduction (Rattus norvegicus [30]): 22% | Reduction (Rattus norvegicus [31]): 21% | Reduction (Rattus norvegicus [22]): 44% | Reduction (Rattus norvegicus [32]): 17% | Reduction (Rattus norvegicus [6]): 73% | Reduction (Rattus norvegicus [28]): 36%
